Experimental data published in ChEMBL document CHEMBL4715928, “Discovery of Dipeptides as Potent Botulinum Neurotoxin A Light-Chain Inhibitors” (ACS Med Chem Lett, 2021).

Tests used:
[1] = Zinc chelating activity mediated inhibition of Clostridium botulinum BoNT/A LC activity using SNAPtide as substrate measured for 10 mins by FRET assay
Procedure, shortened: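 BoNT/A light chain at 20 nM was incubated with 8 μM SNAPtide substrate across a range of dipeptide concentrations. IC50 values were derived from the concentration series.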

Clostridium botulinum = test: Zinc chelating activity mediated inhibition of Clostridium botulinum BoNT/A LC activity at 15 uM using SNAPtide as substrate measured for 10 mins by FRET assay relative to control
Procedure, shortened: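 Recombinant BoNT/A light chain at 20 nM, 8 μM SNAPtide FRET substrate, each dipeptide tested at 15 μM. Reactions were run in triplicate, and percent inhibition is the mean of the three.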

| SMILES | IC50 [1] [nM] | inhibition (Clostridium botulinum) [%] |
| --- | --- | --- |
| CC[C@H](C)[C@H](NC(=O)[C@@H](NS(=O)(=O)c1cc(Cl)cc(Cl)c1)C(C)C)C(=O)NO | 69 |  |
| CC[C@H](C)[C@H](NC(=O)[C@H](Cc1ccccc1)NS(=O)(=O)c1ccc(-c2ccccc2)cc1)C(=O)NO |  | 77 |
| CC[C@H](C)[C@@H](NS(=O)(=O)c1ccc(-c2ccc(Cl)cc2)cc1)C(=O)N[C@@H](Cc1ccccc1)C(=O)NO |  | 62 |
| CCC[C@H](NC(=O)[C@@H](NS(=O)(=O)c1ccc(-c2ccc(Cl)cc2)cc1)[C@@H](C)CC)C(=O)NO | 1000 |  |
| CC[C@H](C)[C@@H](NC(=O)[C@@H](Cc1ccccc1)NS(=O)(=O)c1ccc(-c2ccc(Cl)cc2)cc1)C(=O)NO |  | 63 |
| CC[C@H](C)[C@H](NC(=O)[C@H](CC(C)C)NS(=O)(=O)c1ccc(-c2ccc(Cl)cc2)cc1)C(=O)NO |  | 100 |
| CC[C@H](C)[C@H](NC(=O)[C@@H](Cc1ccccc1)NS(=O)(=O)c1ccc(-c2ccc(Cl)cc2)cc1)C(=O)NO |  | 41 |
| CC[C@H](C)[C@H](NC(=O)[C@H](Cc1ccccc1)NS(=O)(=O)c1ccc(-c2ccc(Cl)cc2)cc1)C(=O)NO | 2400 | 100 |
| CC[C@H](C)[C@H](NC(=O)[C@H](Cc1ccccc1)NS(=O)(=O)c1cc(Cl)cc(Cl)c1)C(=O)NO | 150 | 100 |
| CCC[C@H](NC(=O)[C@H](Cc1ccccc1)NS(=O)(=O)c1cc(Cl)cc(Cl)c1)C(=O)NO | 43 |  |
| CC[C@H](C)[C@H](NC(=O)[C@H](Cc1ccccc1)NS(=O)(=O)c1ccc(C2CCCCC2)cc1)C(=O)NO |  | 57 |
| CCOc1ccc(S(=O)(=O)N[C@@H](Cc2ccccc2)C(=O)N[C@H](C(=O)NO)[C@@H](C)CC)cc1OCC |  | 22 |
| CC[C@H](C)[C@H](NC(=O)[C@H](C)NS(=O)(=O)c1ccc(-c2ccc(Cl)cc2)cc1)C(=O)NO |  | 31 |
| CC(C)[C@H](NC(=O)[C@H](Cc1ccccc1)NS(=O)(=O)c1cc(Cl)cc(Cl)c1)C(=O)NO | 21 |  |
| CC[C@H](C)[C@H](NC(=O)[C@H](Cc1ccccc1)NS(=O)(=O)c1cccc(Cl)c1)C(=O)NO |  | 79 |
| CC[C@H](C)[C@H](NC(=O)[C@H](Cc1ccccc1)NS(=O)(=O)c1c(Cl)cccc1Cl)C(=O)NO |  | 83 |
| CC[C@H](C)[C@@H](NC(=O)[C@H](NS(=O)(=O)c1ccc(-c2ccc(Cl)cc2)cc1)[C@@H](C)CC)C(=O)NO |  | 48 |

| SMILES | IC50 [1] [nM] | inhibition (Clostridium botulinum) [%] |
| --- | --- | --- |
| CC[C@H](C)[C@H](NS(=O)(=O)c1ccc(-c2ccc(Cl)cc2)cc1)C(=O)NC(C)(C)C(=O)NO |  | 11 |
| CC[C@H](C)[C@H](NS(=O)(=O)c1ccc(-c2ccc(Cl)cc2)cc1)C(=O)NCCC(=O)NO |  | 62 |
| CC[C@H](C)[C@H](NC(=O)[C@H](Cc1ccccc1)NS(=O)(=O)c1ccc(Br)cc1)C(=O)NO |  | 87 |
| CC[C@H](C)[C@H](NC(=O)[C@@H](NS(=O)(=O)c1ccc(-c2ccc(Cl)cc2)cc1)C(C)C)C(=O)NO | 2900 |  |
| CC[C@H](C)[C@H](NC(=O)[C@H](NS(=O)(=O)c1ccc(-c2ccc(Cl)cc2)cc1)[C@@H](C)CC)C(=O)NO |  | 69 |
| CC[C@H](C)[C@H](NC(=O)[C@@H](NS(=O)(=O)c1ccc(-c2ccc(Cl)cc2)cc1)[C@@H](C)CC)C(=O)NO |  | 85 |
| CC[C@H](C)[C@H](NC(=O)[C@H](Cc1ccccc1)NS(=O)(=O)c1ccccc1)C(=O)NO |  | 52 |
| CC[C@H](C)[C@H](NS(=O)(=O)c1ccc(-c2ccc(Cl)cc2)cc1)C(=O)N[C@@H](Cc1ccccc1)C(=O)NO |  | 44 |
| CC[C@H](C)[C@H](NC(=O)C(C)(C)NS(=O)(=O)c1ccc(-c2ccc(Cl)cc2)cc1)C(=O)NO |  | 84 |
| CC[C@H](C)[C@H](NS(=O)(=O)c1ccc(-c2ccc(Cl)cc2)cc1)C(=O)N[C@@H](C)C(=O)NO |  | 55 |
| CC[C@H](C)[C@H](NS(=O)(=O)c1ccc(-c2ccc(Cl)cc2)cc1)C(=O)NCC(=O)NO |  | 18 |
| CC[C@H](C)[C@H](NC(=O)[C@H](Cc1ccccc1)NS(=O)(=O)c1ccc(Cl)cc1)C(=O)NO |  | 77 |
| CC[C@H](C)[C@H](NS(=O)(=O)c1cc(Cl)cc(Cl)c1)C(=O)N[C@@H](CC(C)C)C(=O)NO | 150 |  |
| CC[C@H](C)[C@H](NC(=O)[C@H](Cc1ccccc1)NS(=O)(=O)c1cccc(C(C)(C)C)c1)C(=O)NO |  | 93 |
| CC[C@H](C)[C@H](NS(=O)(=O)c1ccc(-c2ccc(Cl)cc2)cc1)C(=O)N[C@@H](C(=O)NO)[C@@H](C)CC |  | 57 |
| CCC[C@H](NC(=O)[C@@H](NS(=O)(=O)c1cc(Cl)cc(Cl)c1)[C@@H](C)CC)C(=O)NO | 89 |  |
